Measured values reported in ChEMBL document CHEMBL1131142 (J Med Chem, 1998).
Calls of active or inactive are those of the source. No cut-off for these calls is given here.

Key:
[1] = target: Aldo-keto reductase family 1 member B1 (Sus scrofa, UniProt P80276); assay: In vitro inhibitory activity against aldose reductase in porcine lens.
Outline: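 Partially purified porcine lens AR: lens homogenate in 250 mM phosphate pH 7.4 with 2 mM mercaptoethanol, 20000g supernatant, 40-60% ammonium sulfate cut. Assay mix: 100 mM phosphate pH 6.5, 0.2 mM NADPH, 1.5 mM DL-glyceraldehyde, 0.4 M Li2SO4, 7.0 mU/mL enzyme; 37 °C; A340 decrease over 1 min. IC50 read graphically from log concentration-inhibition curve.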

Rattus norvegicus [2] = assay: Tested in vivo for inhibition of sorbital accumulation in the sciatic nerve of streptozotocin- induced diabetic rat;NS=No significant inhibition at 100 mg/kg; assay type: functional, organism-based; design: dose 100 mg/kg
Rattus norvegicus [3] = assay: Tested in vivo for inhibition of sorbital accumulation in the sciatic nerve of streptozotocin- induced diabetic rat; % Inhibition at 30 mg/kg; assay type: functional
Rattus norvegicus [4] = assay: Compound tested in vivo for inhibition of sorbital accumulation in the sciatic nerve of streptozotocin- induced diabetic rat; No significant inhibition at 1 mg/kg; assay type: functional, organism-based; design: dose 1 mg/kg
Rattus norvegicus [5] = assay: Compound tested in vivo for inhibition of sorbital accumulation in the sciatic nerve of streptozotocin- induced diabetic rat; % Inhibition at 1 mg/Kg; assay type: functional
Rattus norvegicus [6] = organism: Rattus norvegicus; assay: Dose required for inhibition of sorbital accumulation in the sciatic nerve of streptozotocin- induced diabetic rat.; assay type: functional
Outline: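 Oral dosing of streptozotocin-diabetic rats once daily for 5 days; sciatic nerve taken 4 h after final dose. Nerve sorbitol assayed fluorometrically via sorbitol dehydrogenase-generated NADH (ex 365/em 430 nm).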

Rattus norvegicus [7] = assay: Compound tested in vivo for inhibition of sorbital accumulation in the sciatic nerve of streptozotocin- induced diabetic rat; No significant inhibition at 30 mg/kg; assay type: functional, organism-based; design: dose 30 mg/kg
Rattus norvegicus [8] = assay: Tested in vivo for inhibition of sorbital accumulation in the sciatic nerve of streptozotocin- induced diabetic rat; % Inhibition at 100 mg/kg; assay type: functional
Rattus norvegicus [9] = assay: Compound tested in vivo for inhibition of sorbital accumulation in the sciatic nerve of streptozotocin- induced diabetic rat at 100 mg/kg; assay type: functional
Rattus norvegicus [10] = assay: Compound tested for inhibition of sorbital accumulation in the sciatic nerve of streptozotocin- induced diabetic rat; % Inhibition at 1 mg/kg; assay type: functional
Rattus norvegicus [11] = assay: Compound tested in vivo for inhibition of sorbital accumulation in the sciatic nerve of streptozotocin- induced diabetic rat; No significant inhibition at 100 mg/kg; assay type: functional, organism-based; design: dose 100 mg/kg

Compound | IC50 [1] [nM] | inhibition in vivo at 30 mg/kg (Rattus norvegicus [3]) [%] | other results
CN1C(=O)c2cccn2C(CCC(=O)O)C1=O (configuration not stated) | > 10000 | – | inhibition (Rattus norvegicus [2]): inactive
Nc1ccc(CN2C(=O)c3cccn3C3(CC(=O)NC3=O)C2=O)cc1 (configuration not stated) | 140 | 33.4 | –
O=C1CC2(C(=O)N1)C(=O)N(Cc1ccc(Br)cc1F)C(=O)c1ccc(Br)n12 (configuration not stated) | – | – | inhibition (Rattus norvegicus [4]): inactive
O=C1CC2(C(=O)N1)C(=O)N(Cc1ccc(Br)cc1F)C(=O)c1cc(Cl)cn12 (configuration not stated) | – | – | inhibition in vivo at 1 mg/kg (Rattus norvegicus [5]): 23%
O=C(O)CCC1C(=O)NC(=O)c2cccn21 (configuration not stated) | > 10000 | – | inhibition (Rattus norvegicus [2]): inactive
O=C1C[C@]2(C(=O)N1)C(=O)N(Cc1ccc(Br)cc1F)C(=O)c1cccn12 | 190 | – | ED50 (Rattus norvegicus [6]): > 100 mg/kg/day
O=C1CC2(C(=O)N1)C(=O)N(Cc1ccc(Br)cc1F)C(=O)c1cc(Br)cn12 (configuration not stated) | – | – | inhibition in vivo at 1 mg/kg (Rattus norvegicus [5]): 28.8%
COc1ccc(CN2C(=O)c3cccn3C3(CC(=O)NC3=O)C2=O)c(OC)c1 (configuration not stated) | 350 | – | inhibition (Rattus norvegicus [7]): inactive
O=C1CC2(C(=O)N1)C(=O)N(Cc1ccc(Br)cc1F)C(=O)c1ccc(Cl)n12 (configuration not stated) | – | – | inhibition in vivo at 1 mg/kg (Rattus norvegicus [5]): 20.2%
O=C1CC2(C(=O)N1)C(=O)N(Cc1ccccc1Br)C(=O)c1cccn12 (configuration not stated) | – | 82.6 | –
O=C1CC2(C(=O)N1)C(=O)N(c1ccccc1)C(=O)c1cccn12 (configuration not stated) | 200 | 27.2 | –
COC(=O)CN(C)C(=O)c1ccc[nH]1 | > 10000 | – | inhibition in vivo at 100 mg/kg (Rattus norvegicus [8]): 38%
O=C(O)CCC1C(=O)N(Cc2ccc(Cl)c(Cl)c2)C(=O)c2cccn21 (configuration not stated) | 132 | – | inhibition in vivo at 100 mg/kg (Rattus norvegicus [9]): 17.2%
COc1ccc2c(C(=S)N(C)CC(=O)O)cccc2c1C(F)(F)F [TOLRESTAT] | 15 | – | ED50 (Rattus norvegicus [6]): 26.7 mg/kg/day
O=C1CC2(C(=O)N1)C(=O)NC(=O)c1cccn12 (configuration not stated) | 630 | 33.2 | –
O=C1CC2(C(=O)N1)C(=O)N(Cc1ccccc1F)C(=O)c1cccn12 (configuration not stated) | – | 98 | ED50 (Rattus norvegicus [6]): 1.3 mg/kg/day
CN1C(=O)c2cccn2C(CC(=O)O)C1=O (configuration not stated) | > 10000 | – | inhibition in vivo at 100 mg/kg (Rattus norvegicus [8]): 12.8%
O=C(O)CCC1C(=O)N(Cc2ccc(Br)cc2F)C(=O)c2cccn21 (configuration not stated) | 803 | – | inhibition (Rattus norvegicus [2]): inactive
Cc1ccc(CN2C(=O)c3cccn3C3(CC(=O)NC3=O)C2=O)cc1 (configuration not stated) | – | 65.8 | –
CN(CC(=O)O)C(=O)c1ccc[nH]1 | 5000 | – | inhibition in vivo at 100 mg/kg (Rattus norvegicus [8]): 23.7%
CC(C)N1C(=O)c2cccn2C(CC(=O)O)C1=O (configuration not stated) | > 10000 | – | inhibition in vivo at 100 mg/kg (Rattus norvegicus [8]): 12.9%
O=C1CC2(C(=O)N1)C(=O)N(Cc1ccc(C(F)(F)F)cc1)C(=O)c1cccn12 (configuration not stated) | – | 88.4 | –
O=C(O)CC1C(=O)N(Cc2ccc(Br)cc2F)C(=O)c2cccn21 (configuration not stated) | 165 | – | inhibition (Rattus norvegicus [2]): inactive
COc1ccc(CN2C(=O)c3cccn3C3(CC(=O)NC3=O)C2=O)cc1OC (configuration not stated) | – | – | inhibition (Rattus norvegicus [7]): inactive

Compound | IC50 [1] [nM] | inhibition in vivo at 30 mg/kg (Rattus norvegicus [3]) [%] | other results
CC(=O)c1cc2n(c1)C1(CC(=O)NC1=O)C(=O)N(Cc1ccc(Br)cc1F)C2=O (configuration not stated) | 210 | – | inhibition in vivo at 1 mg/kg (Rattus norvegicus [5]): 26.6%
O=C1CC2(C(=O)N1)C(=O)N(Cc1ccc(Cl)c(Cl)c1)C(=O)c1cccn12 (configuration not stated) | – | 112 | ED50 (Rattus norvegicus [6]): 0.6 mg/kg/day
O=C1CC2(C(=O)N1)C(=O)N(Cc1ccc([N+](=O)[O-])cc1)C(=O)c1cccn12 (configuration not stated) | – | 102 | ED50 (Rattus norvegicus [6]): 10.8 mg/kg/day
CN1CC(=O)n2cccc2C1=O | 7500 | – | inhibition in vivo at 100 mg/kg (Rattus norvegicus [8]): 55.7%
O=C1CC2(C(=O)N1)C(=O)N(Cc1cccc(Br)c1)C(=O)c1cccn12 (configuration not stated) | – | 102 | –
O=C1C[C@@]2(C(=O)N1)C(=O)N(Cc1ccc(Br)cc1F)C(=O)c1cccn12 | 15 | – | ED50 (Rattus norvegicus [6]): 0.18 mg/kg/day
O=C1CC2(C(=O)N1)C(=O)N(Cc1ccccc1Cl)C(=O)c1cccn12 (configuration not stated) | 37 | 97 | ED50 (Rattus norvegicus [6]): 5.8 mg/kg/day
CC(C)N1C(=O)c2cccn2C(CCC(=O)O)C1=O (configuration not stated) | > 10000 | – | inhibition (Rattus norvegicus [2]): inactive
O=C1CC2(C(=O)N1)C(=O)N(Cc1ccccc1)C(=O)c1cccn12 (configuration not stated) | – | 69.1 | –
O=C1CC2(C(=O)N1)C(=O)N(Cc1ccc(Br)cc1F)C(=O)c1cc(Br)c(Br)n12 (configuration not stated) | 52 | – | inhibition (Rattus norvegicus [4]): inactive
O=C(O)Cc1nn(Cc2ccc(Br)cc2F)c(=O)c2ccccc12 [PONALRESTAT] | 21 | – | ED50 (Rattus norvegicus [6]): 11 mg/kg/day
COc1ccc(CN2C(=O)c3cccn3C3(CC(=O)NC3=O)C2=O)cc1 (configuration not stated) | – | 46.7 | –
O=C1CC2(C(=O)N1)C(=O)N(Cc1ccc(Cl)cc1)C(=O)c1cccn12 (configuration not stated) | 38 | 105 | ED50 (Rattus norvegicus [6]): 1.5 mg/kg/day
O=C(O)CC1C(=O)NC(=O)c2cccn21 (configuration not stated) | > 10000 | – | inhibition in vivo at 100 mg/kg (Rattus norvegicus [8]): 12.5%
O=C1CC2(C(=O)N1)C(=O)N(Cc1cccc(Cl)c1)C(=O)c1cccn12 (configuration not stated) | 35 | 99.4 | ED50 (Rattus norvegicus [6]): 3.8 mg/kg/day
O=C1CC2(C(=O)N1)C(=O)N(CCc1ccccc1)C(=O)c1cccn12 (configuration not stated) | 270 | 15.3 | –
O=C1CC2(C(=O)N1)C(=O)N(Cc1ccc(Br)cc1F)C(=O)c1cccn12 (configuration not stated) | 45 | 115 | ED50 (Rattus norvegicus [6]): 0.3 mg/kg/day; inhibition in vivo at 1 mg/kg (Rattus norvegicus [10]): 105%
CN1C(=O)c2cccn2C2(CC(=O)NC2=O)C1=O (configuration not stated) | 280 | 51.2 | –
O=C1CC2(C(=O)N1)C(=O)N(Cc1ccc(Br)cc1)C(=O)c1cccn12 (configuration not stated) | – | 108 | ED50 (Rattus norvegicus [6]): 0.48 mg/kg/day
O=C1CC2(C(=O)N1)C(=O)N(Cc1ccc(F)cc1F)C(=O)c1cccn12 (configuration not stated) | – | 98 | ED50 (Rattus norvegicus [6]): 5.4 mg/kg/day
O=C(O)CC1C(=O)N(Cc2ccc(Cl)c(Cl)c2)C(=O)c2cccn21 (configuration not stated) | 131 | – | inhibition (Rattus norvegicus [11]): inactive
O=C1CC2(C(=O)N1)C(=O)N(Cc1ccc(F)cc1)C(=O)c1cccn12 (configuration not stated) | – | 58.8 | –
O=C1CC2(C(=O)N1)C(=O)N(Cc1ccc(Cl)cc1F)C(=O)c1cccn12 (configuration not stated) | – | 110 | ED50 (Rattus norvegicus [6]): 0.74 mg/kg/day
